Compound activity: PubChem BioAssay, Sanford-Burnham Center for Chemical Genomics
Rows were chosen to be rich in hits. Some 1.5% of all compounds tested hit in one or more screens of this group.
APJ ag: agonists of human apelin receptor APJ, primary screen, CHO-K1 cells, PathHunter beta-arrestin, luminescence. AID 2520, 2010. hit rate 0.11% among 330,000. activation, % at 20 µM. 0% DMSO wells, 100% apelin;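 active = activation more than six SD over the plate average, tested at 20 µM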;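 note: 0% = DMSO alone and 100% = apelin-13 at 10 nM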
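Assay system: engineered CHO-K1 APJ arrestin reporter cells; Amount: 1000 CHO-K1 reporter cells seeded per well; Dosing: one dose, 20 µM compound, 1% DMSO; Times: compound stimulation 90 min at 25 °C, detection 60 min; Measured by: luminescent beta-gal fragment complementation, chemiluminescent substrate; Read-out: APJ–arrestin association signal; Controls: DMSO vs Apelin-13 10 nM.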
CXCR6 inh: CXCR6 receptor inhibitors, primary screen, cell-based, beta-arrestin, luminescence, CHO-K1 PathHunter, 1536-well | AID 602244, 2012 | inhibition, % at 20 µM | C-X-C chemokine receptor type 6 (Homo sapiens), O00574 | hit rate 0.36% among 360,000; in the data active = inhibition above about 34%, passing the limit was not always enough;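 note: antagonist mode with CXCL16 agonist at 10 nM final; 0% = 10 nM CXCL16 with DMSO and 100% = unstimulated wells without agonist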
Target sequence (O00574 whole entry, looked up): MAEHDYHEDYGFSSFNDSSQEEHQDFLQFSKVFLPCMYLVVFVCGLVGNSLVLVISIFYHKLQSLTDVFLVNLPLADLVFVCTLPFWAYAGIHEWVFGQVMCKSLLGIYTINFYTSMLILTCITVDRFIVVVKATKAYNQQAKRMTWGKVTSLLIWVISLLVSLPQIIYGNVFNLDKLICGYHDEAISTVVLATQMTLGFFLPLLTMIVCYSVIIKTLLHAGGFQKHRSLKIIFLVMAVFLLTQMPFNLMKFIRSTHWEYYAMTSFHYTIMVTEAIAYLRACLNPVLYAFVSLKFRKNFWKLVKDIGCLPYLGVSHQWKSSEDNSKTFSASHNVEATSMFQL
EBI2 block: EBI2 receptor antagonists, beta-arrestin recruitment, primary screen, cell-based, luminescence, 7a,25-OHC stimulation, uHTS | hit rate 0.81% among 360,000 | 7a,25-OHC stimulated | inhibition, % at 5 µM | G-protein coupled receptor 183 (Homo sapiens), P32249; in the data active = inhibition above about 38%;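 note: enzyme fragment complementation signal reports receptor beta-arrestin coupling in cells; 0% = agonist plus DMSO wells and 100% = wells without agonist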
hiPSC survival: enhancers of single-cell hiPSC survival, primary screen, ATPlite luminescence. hit rate 0.044% among 360,000. survival enhancement, % at 20 µM. 100% = ROCK inhibitor wells, 0% = DMSO. AID 602274, 2012; in the data active = survival enhancement above about 18%;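 note: cells exposed to compounds for 16 hours before the ATP read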
APJ antagonist: antagonists of human apelin receptor APJ, primary screen, CHO-K1 cells, beta-arrestin complementation, luminescence; P35414; inhibition, % at 20 µM; AID 2521, 2010; hit rate 0.32% among 330,000;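 active = inhibition above about 40% at 20 µM, limit read from the data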;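 note: cells challenged with 10 nM apelin-13 agonist together with compound; plate controls were apelin-13 plus DMSO wells for no effect and DMSO wells lacking apelin-13 for full effect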
CCR6 antagonist: CCR6 receptor antagonists, primary screen, cell-based, CHO-K1, luminescence, beta-arrestin, uHTS. C-C chemokine receptor type 6 (Homo sapiens), P51684. CHO-K1 CCR6 PathHunter beta-arrestin, CCL20-stimulated. inhibition, % at 20 µM. hit rate 0.49% among 340,000. AID 493098, 2011;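 active = compounds whose inhibition of the agonist-driven luminescence signal at 20 µM reaches about 50%, limit read from the data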;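 note: cells stimulated with CCL20 at 14 nM final; plate controls were DMSO with CCL20 for no effect and DMSO without agonist for full effect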
APJ antag confirm: APJ antagonists blocking beta-arrestin recruitment, confirmation, cell-based, luminescence, single concentration, uHTS hits; inhibition, % at 20 µM; shares compounds with APJ antagonist; hit rate 66% among 950; antagonist mode; in the data active = inhibition above about 50%
* = called active by the depositor; . = no result shown.

SMILES	APJ ag	CXCR6 inh	EBI2 block	hiPSC survival	APJ antagonist	CCR6 antagonist	APJ antag confirm
CC(C)CNc1ncnc2c1ncn2[C@H]1CN(Cc2ccc(Cl)cc2)C[C@@H](CO)O1	.	-8	8	-1	.	.	.
Cc1nn(CC(=O)NCCCc2ccccc2)c(=O)c2cc3occc3n12	-1	4	12	0	41*	8	-2
CCOc1ccc(NC(=O)Nc2ccc3nsnc3c2)cc1	-4	3	9	2	5	18	.
CCC(=O)NC(Nc1sc2c(c1C(=O)OC)CCC2)C(Cl)(Cl)Cl (stereo not drawn)	-2	-4	24	-2	-1	2	.
Cc1ccn2c(Cc3ccccc3)c(-c3ccc(F)cc3)nc2c1	.	27	13	-2	.	.	.
O=C(CNc1ccc(F)cc1)c1ccccc1	-15	53*	27	-2	76*	80*	111*
O=C(C[N+]1(CC#Cc2ccccc2)CCOCC1)c1ccc(Cl)cc1	-12	42*	7	-3	90*	62*	108*
C=CCN(CC=C)Cc1c(O)ccc2c1oc(=O)c1ccccc12	-11	37	11	6	47*	13	78*
CC(CC(=O)OCC(=O)NCc1ccc(Cl)cc1)c1ccccc1 (stereo not drawn)	-1	-3	7	0	4	4	.
COc1ccc2nc(C)cc(N/N=C/c3ccccc3)c2c1	21	4	1	-1	-10	26	.
CCOc1cc(/C=C2/SC(=S)N(Cc3ccccc3)C2=O)ccc1O	-8	43*	24	-1	46*	54*	87*
COc1ccc(C2SCC(=O)N2c2nc3ccccc3s2)cc1 (stereo not drawn)	-5	-2	13	-2	44*	6	38
O=C(N/N=C/c1ccc(-c2ccccc2[N+](=O)[O-])o1)c1cncc(Br)c1	4	6	-1	0	-22	23	.
COc1cc2cc(C(c3nnnn3C3CCCC3)N3CCCCC3)c(=O)[nH]c2cc1OC (stereo not drawn)	-3	5	5	1	-8	9	.
CCCCn1c(NC(=O)c2ccc(Br)o2)c(S(=O)(=O)c2ccccc2)c2nc3ccccc3nc21	-10	10	13	0	55*	12	-11
COC(=O)c1ccc2c(c1)C(C)(C)C(/C=C/c1ccc(O)cc1)=[N+]2C	-2	74*	0	2	70*	91*	129*
NS(=O)(=O)c1ccc(NC(=O)COC(=O)CCc2nc3ccccc3c(=O)[nH]2)cc1	-4	6	3	0	45*	3	31
CCCCCCCCCCCCCCCC[N+](C)(C)CCN(Cc1ccc(OC)cc1)c1ncccn1	-14	5	-5	-5	51*	65*	42
Cc1ccnc(NC(=O)c2cccc(S(=O)(=O)N3CCCc4ccccc43)c2)c1	-6	-2	15	0	6	24	.
CCN1CCN(c2cc(C)c3cc(NC(=O)Cc4ccccc4OC)ccc3n2)CC1	-9	-3	-4	1	48*	-1	13
Cc1cccc(C(=O)N2CCN(c3ccc([N+](=O)[O-])c(N4CCOCC4)c3)CC2)c1	0	-3	13	3	11	-5	.
Cc1noc(NS(=O)(=O)c2ccc(NC(=O)/C=C/c3ccccc3)cc2)c1C	-2	0	-2	0	6	12	.
COc1cc(/C=N/NC(=O)c2ccc(NC(=O)C3CCCCC3)cc2)ccc1O	-1	-21	0	0	48*	-2	6
O=[N+]([O-])c1ccc(O)c(-c2nc(-c3ccccc3)c(-c3cccs3)[nH]2)c1	-6	28	-9	-1	42*	45	54*
O=[N+]([O-])c1ccc(NNC(=S)Nc2ccccc2)cc1	-11	38	8	0	43*	67*	99*
